The record followed here is ChEMBL document CHEMBL1138678, “Concise synthesis and structure-activity relationships of combretastatin A-4 analogues, 1-aroylindoles and 3-aroylindoles, as novel classes of potent antitubulin agents” (J Med Chem, 2004).

One assay has as its system MCF7. The assay can be described thus: Concentration required for the 50% inhibition of human breast cancer (MCF-7) cell line growth. The assay is classed as functional, cell-based.
Another assay relates to MKN-45. The assay can be described thus: Concentration required for the 50% inhibition of human stomach cancer (MKN45) cell line growth. The class given is functional, cell-based.
For a further assay, the system named is NUGC-3. The assay can be described thus: Concentration required for the 50% inhibition of human stomach cancer (NUGC3) cell line growth. The class given is functional, cell-based.
For a further assay, the system named is MES-SA. The assay can be described thus: Concentration required for the 50% inhibition of human uterine cancer (MESSA) cell line growth. The class given is functional, cell-based.
In another assay the test system is A549. The assay can be described thus: Concentration required for the 50% inhibition of human lung caner (A549) cell line growth. The assay is classed as functional, cell-based.
In a further assay the target is Tubulin beta-1 chain (Homo sapiens, UniProt Q9H4B7). The assay can be described thus: Inhibition of tubulin polymerization. The essentials:
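MAP-rich tubulin at 2 mg/mL in 100 mM PIPES (pH 6.9), 2 mM MgCl2, 1 mM GTP, 2% (v/v) DMSO with compound. Turbidity read at 350 nm, 37 °C, every 30 s for 30 min. Area under curve scaled between untreated control (100%) and 10 μM colchicine (0%). IC50 by nonlinear regression, at least three experiments.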

Sequence of Tubulin beta-1 chain (Q9H4B7 whole entry): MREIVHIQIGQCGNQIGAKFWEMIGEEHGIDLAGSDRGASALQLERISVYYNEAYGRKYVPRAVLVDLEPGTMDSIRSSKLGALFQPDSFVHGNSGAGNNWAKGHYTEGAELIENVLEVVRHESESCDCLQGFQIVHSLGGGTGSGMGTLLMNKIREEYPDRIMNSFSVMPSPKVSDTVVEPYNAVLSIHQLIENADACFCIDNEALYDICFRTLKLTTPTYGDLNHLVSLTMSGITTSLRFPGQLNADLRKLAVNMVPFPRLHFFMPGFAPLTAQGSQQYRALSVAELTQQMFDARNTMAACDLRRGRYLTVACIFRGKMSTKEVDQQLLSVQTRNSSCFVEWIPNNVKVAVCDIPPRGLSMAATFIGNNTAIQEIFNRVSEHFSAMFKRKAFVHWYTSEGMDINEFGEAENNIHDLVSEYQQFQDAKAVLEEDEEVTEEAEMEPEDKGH

As to `COc1ccc2c(ccn2C(=O)c2ccc3c(c2)OCO3)c1`, the concentration for half-maximal inhibition (IC50) in the assay on MCF7, with MKN-45, with NUGC-3, with MES-SA and with A549 was greater than 10000 nM in each case.

For the molecule `COc1ccc2c(c1)cc(C)n2C(=O)c1cc(OC)c(OC)c(OC)c1`, on Tubulin beta-1 chain, the IC50 (commonly the point on the concentration scale where inhibition reaches its midpoint) worked out at 3310 nM.

As for `COc1ccc2[nH]cc(C(=O)c3cc(OC)c(OC)c(OC)c3)c2c1`, the IC50 with MCF7 came out at 639 nM; in the assay on MKN-45 it was 326 nM; with NUGC-3, 360 nM; in the assay with MES-SA, 884 nM; in the assay on A549, 614 nM.

Regarding `COc1cc(C(=O)c2c[nH]c3cccc(OC)c23)cc(OC)c1OC`, the half-inhibitory concentration (IC50) in the assay on MCF7 was found to be 9060 nM; with MKN-45, 487 nM; with NUGC-3 it was 3360 nM; in the assay with MES-SA it was 9390 nM; with A549, 6500 nM.

Molecule `COc1cc(OC)cc(C(=O)c2c[nH]c3cc(OC)ccc23)c1` showed an IC50 against Tubulin beta-1 chain of 2690 nM.

On to `COc1ccc2c(C(=O)c3cc(OC)c(OC)c(OC)c3)c(C)[nH]c2c1`, for which, at Tubulin beta-1 chain, the IC50 stood at 900 nM.

Regarding `COc1ccc2c(ccn2C(=O)c2cc(OC)c(OC)c(OC)c2)c1`, the half-inhibitory concentration (IC50) against Tubulin beta-1 chain worked out at 3760 nM.

As for `COc1ccc2c(C(=O)c3cc(OC)c(OC)c(OC)c3)c[nH]c2c1`, the IC50 was found to be 7 nM in the assay with MCF7; 4 nM with MKN-45; 1 nM in the assay on NUGC-3; 4 nM with MES-SA; 23 nM with A549; 2180 nM at Tubulin beta-1 chain.

Consider `COc1ccc(/C=C\c2cc(OC)c(OC)c(OC)c2)cc1O` [COMBRETASTATIN A4], for which the concentration for half-maximal inhibition (IC50) in the assay on MCF7 is 8 nM; in the assay on MKN-45, 82 nM; with NUGC-3 it was greater than 10000 nM; in the assay on MES-SA, 13 nM; with A549 it was 117 nM.
